Test results as given in ChEMBL document CHEMBL6071149, “Synthesis and photo-induced anticancer activity of new 2-phenylethenyl-1H-benzo[e]indole dyes” (Eur J Med Chem, 2024).
The source made the active and inactive calls. No cut-off for these calls is given here.

How the values were obtained:
[1] = system: G-361; assay: Induction of apoptosis in human G361 cells assessed as increase in cleaved BAX level upto 4 uM pretreated for 4 hrs followed by light irradiation of 10 J/cm2 at 414 nm measured after 20 hrs by Western blot analysis; format: functional, cell-based; settings: time 24.0 hrs
Outline: (§1)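 Compound exposure 4 h, then 414 nm irradiation, then 20 h further incubation. Lysates made in RIPA buffer, separated by SDS-PAGE and blotted to nitrocellulose. Primary antibodies in TBS with 4 % BSA and 0.1 % Tween 20, incubated overnight. Peroxidase secondary antibody with chemiluminescent detection. GAPDH served as loading control.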

[2] = Cytotoxicity against human ARN-8 cells-derived from human A375 cells under dark condition measured after 72 hrs by MTT assay; format: functional, cell-based; settings: ARN-8 cell
Outline: (§2)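 Cells grown in phenol red-free DMEM with 10 % FBS, penicillin/streptomycin, 37 °C, 5 % CO₂. Compound added 24 h after plating and incubated 4 h. Irradiated cells received 414 nm LED light at 20 mW/cm², 10 J/cm², then were incubated 20 h or 68 h more. Dark plates were run in parallel without irradiation. MTT was added for 4 h, formazan dissolved in 10 % SDS, absorbance read at 570 nm. EC50 ± SD.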

[3] = system: G-361; assay: Cytotoxicity against human G361 cells pretreated for 4 hrs followed by light irradiation of 10 J/cm2 at 414 nm measured after 68 hrs by MTT assay; format: functional, cell-based; settings: G-361, light or radiation study; outline: as §2
[4] = system: ARN-8 cell; assay: Induction of ROS production in human ARN-8 cells-derived from human A375 cells pretreated for 4 hrs followed by light irradiation of 5 to 10 J/cm2 measured immediately by CM-H2DCFA probe based analysis; format: functional; settings: dose <= 4.0 µM
Outline: (§3)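 Cells loaded next day with 5 µM CM-H₂DCFDA for 30 min, then placed in prewarmed PBS with 5 mM glucose. Compound exposure 4 h, followed by 414 nm irradiation at 5 or 10 J/cm²; dark samples run in parallel. Fluorescence read immediately at 492/530 nm. NAC (5 mM) pretreatment for 10 min gave negative controls. RFU normalised to untreated dark control.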

[5] = system: ARN-8 cell; assay: Induction of ROS production in human ARN-8 cells-derived from human A375 cells upto 4 uM pretreated for 4 hrs followed by light irradiation of 5 to 10 J/cm2 measured immediately in presence of N-acetylcysteine by CM-H2DCFA probe based analysis; format: functional; outline: as §3
[6] = system: ARN-8 cell; assay: Induction of cell cycle arrest in human ARN-8 cells-derived from human A375 cells transfected with p53-responsive beta-galactosidase assessed as increase in p53 activation upto 4 uM pretreated for 4 hrs followed by light irradiation of 10 J/cm2 at 414 nm measured after 20 hrs by fluorescence based assay; format: functional; settings: time 24.0 hrs
Outline: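 ARN8 cells stably carrying the p53-responsive pRGΔfoslacZ reporter. Increasing compound concentrations for 4 h, then 414 nm irradiation at 2.5, 5, 7.5 or 10 J/cm², then 20 h further incubation. Cells lysed in 0.3 % Triton X-100. After 10 min, 4-methylumbelliferyl β-D-galactopyranoside added at a final 80 µM for 1 h. Fluorescence read at […].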

[7] = Cytotoxicity against human ARN-8 cells-derived from human A375 cells under dark condition measured after 24 hrs by MTT assay; format: functional, cell-based; settings: ARN-8 cell; outline: as §2
[8] = system: G-361; assay: Induction of DNA fragmentation in human G361 cells at 0.5 uM pretreated with compound followed by light irradiation of 10 J/cm2 at 414 nm by Comet assay; format: functional, cell-based
Outline: (§4)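 G361 cells exposed at 0.5 µM and irradiated at indicated 414 nm doses. Cells trypsinized and embedded in 1 % LMP agarose on slides, lysed 1 h in buffer with 1 % Triton X. Cold electrophoresis solution for 40 min, then electrophoresis at 20 V, 350 mA for 20 min. Neutralised twice for 10 min, stained with SYBR Green 15 min. Percent DNA in comet head and tail scored.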

[9] = system: ARN-8 cell; assay: Induction of apoptosis in human ARN-8 cells-derived from human A375 cells assessed as decrease in Bcl-2 level upto 4 uM pretreated for 4 hrs followed by light irradiation of 10 J/cm2 at 414 nm measured after 20 hrs by Western blot analysis; format: functional, cell-based; settings: time 24.0 hrs; outline: as §1
[10] = Cytotoxicity against human BJ cells under dark condition measured after 72 hrs by MTT assay; format: toxicity, cell-based; outline: as §2
[11] = system: G-361; assay: Induction of ROS production in human G361 cells assessed as increase in hydroxyl radical production upto 4 uM pretreated for 4 hrs followed by replacement of medium containing probe without compound for 30 mins and subsequent light irradiation of 5 to 10 J/cm2 measured immediately by DHR-123 probe based analysis; format: functional, cell-based
Outline: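 Compound exposure 4 h, then medium replaced with PBS containing 5 µM DHR123 probe for 30 min. Probe removed, cells in PBS irradiated at 5 or 10 J/cm², dark samples in parallel. Fluorescence read immediately at 490/525 nm.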

[12] = system: G-361; assay: Induction of apoptosis in human G361 cells assessed as increase in cleaved pro-caspase-9 level upto 4 uM pretreated for 4 hrs followed by light irradiation of 10 J/cm2 at 414 nm measured after 20 hrs by Western blot analysis; format: functional, cell-based; settings: time 24.0 hrs; outline: as §1
[13] = system: ARN-8 cell; assay: Induction of ROS production in human ARN-8 cells-derived from human A375 cells upto 4 uM treated for 4 hrs under dark condition by CM-H2DCFA probe based analysis; format: functional; outline: as §3
[14] = system: G-361; assay: Induction of apoptosis in human G361 cells assessed as decrease in Mcl-1 level upto 4 uM pretreated for 4 hrs followed by light irradiation of 10 J/cm2 at 414 nm measured after 20 hrs by Western blot analysis; format: functional, cell-based; settings: time 24.0 hrs; outline: as §1
[15] = Selectivity ratio of EC50 for human G361 cells under dark condition measured after 72 hrs by MTT assay to EC50 for human G361 cells pretreated for 4 hrs followed by light irradiation of 10 J/cm2 at 414 nm measured after 68 hrs by MTT assay; format: functional
Outline: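 Ratio of dark EC50 to EC50 after 414 nm irradiation (10 J/cm²). MTT read-out; compound exposure 4 h before irradiation. Each dark value is paired with the matching post-irradiation incubation (20 h or 68 h).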

[16] = system: G-361; assay: Induction of DNA fragmentation in human G361 cells at 0.5 uM by Comet assay; format: functional, cell-based; outline: as §4
[17] = system: ARN-8 cell; assay: Induction of apoptosis in human ARN-8 cells-derived from human A375 cells assessed as increase in cleaved pro-caspase-9 level upto 4 uM pretreated for 4 hrs followed by light irradiation of 10 J/cm2 at 414 nm measured after 20 hrs by Western blot analysis; format: functional, cell-based; settings: time 24.0 hrs; outline: as §1
[18] = system: G-361; assay: Induction of ROS production in human G361 cells pretreated for 4 hrs followed by light irradiation of 5 to 10 J/cm2 measured immediately by CM-H2DCFA probe based analysis; format: functional, cell-based; settings: dose <= 4.0 µM; outline: as §3
[19] = system: G-361; assay: Induction of ROS production in human G361 cells upto 4 uM pretreated for 4 hrs followed by light irradiation of 5 to 10 J/cm2 measured immediately in presence of N-acetylcysteine by CM-H2DCFA probe based analysis; format: functional, cell-based; outline: as §3
[20] = system: G-361; assay: Induction of apoptosis in human G361 cells assessed as increase in cleaved PARP-1 level upto 4 uM pretreated for 4 hrs followed by light irradiation of 10 J/cm2 at 414 nm measured after 20 hrs by Western blot analysis; format: functional, cell-based; settings: time 24.0 hrs; outline: as §1
[21] = system: G-361; assay: Induction of DNA damage in human G361 cells assessed as increase in H2AX phosphorylation at Ser139 at 0.5 to 1 uM pretreated for 4 hrs followed by light irradiation of upto 10 J/cm2 at 414 nm measured after 20 hrs by Western blot analysis; format: functional, cell-based; settings: dose 0.5-1 µM, time 24.0 hrs; outline: as §1

COc1ccc(/C=C/C2=Nc3ccc4ccccc4c3C2(C)C)cc1[N+](=O)[O-]
Activity [1]: Active
EC50 [2]: 7.3 µM
EC50 [3]: 0.2 µM
Activity [4]: Dose-Dependent Effect
Activity [5]: inactive
Activity [6]: Active
EC50 [7]: 9.2 µM
Activity [8]: Active
Activity [9]: Active
EC50 at 72 h [10]: 8.3 µM
Activity [11]: Active
Activity [12]: Active
Activity [13]: inactive
Activity [14]: Active
Ratio EC50 [15]: >28
Activity [16]: inactive
Activity [17]: Active
Activity [18]: Dose-Dependent Effect
Activity [19]: inactive
Activity [20]: Active
Activity [21]: Active
